The text below walks through data of ChEMBL document CHEMBL1155802, “Synthesis, DNA binding, and cytotoxic evaluation of new analogs of diallyldisulfide, an active principle of garlic” (Bioorg Med Chem, 2008).

Assay [1] is described as follows: Binding affinity to GC(d(GC)7) oligonucleotide assessed as change in melting temperature by thermal denaturation assay.
Assay [2] has as its system Rattus norvegicus. The assay is described as follows: Decrease in serum cholesterol level in hypercholesterolemic Wistar rat at 20 mg/kg, po for 1 week with diet. The format is functional. The procedure, abridged: (§1)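 Adult male Wistar rats (100–120 g) were used, six per group. They received 5% cholesterol diet for 1 week, then cholesterol-rich diet plus compound at 20 mg/Kgwt, as a suspension in water, po, during week 2. Controls were saline-fed and cholesterol-only groups. Hepatic and serum cholesterol and triglycerides were measured by enzymatic assays. Values are mean ± SE from duplicate assays, compared with the hypercholesterolemic group.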

Assay [3] has as its system Rattus norvegicus. Nature of the assay: Decrease in hepatic cholesterol level in hypercholesterolemic Wistar rat at 20 mg/kg, po for 1 week with diet. The format is functional. The procedure, abridged: as §1
For assay [4], the system named is Rattus norvegicus. The assay is described as follows: Decrease in serum triglyceride level in hypercholesterolemic Wistar rat at 20 mg/kg, po for 1 week with diet. Type of assay: functional. In a few lines:
as §1

For assay [5], the system named is Rattus norvegicus. Nature of the assay: Decrease in hepatic triglyceride level in hypercholesterolemic Wistar rat at 20 mg/kg, po for 1 week with diet. The format is functional. The procedure, abridged:
as §1

Assay [6] relates to DNA. The assay is described as follows: Binding affinity to calf thymus DNA assessed as change in melting temperature by thermal denaturation assay. Type of assay: nucleic-acid assay. The note with it: Bos taurus.
Assay [7] in a line: Binding affinity to GC(d(GC)7) oligonucleotide assessed as melting temperature at pH 7.4 by thermal denaturation assay.
Assay [8] is described as follows: Binding affinity to AT(d(AT)10) oligonucleotide assessed as change in melting temperature by thermal denaturation assay.
Assay [9] can be described thus: Binding affinity to AT(d(AT)10) oligonucleotide assessed as melting temperature at pH 7.4 by thermal denaturation assay.
Assay [10] can be described thus: Binding affinity to GC(d(GC)7) oligonucleotide assessed as binding constant at DNA melting temperature at 12.5 uM. In a few lines: (§2)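 Binding constants came from absorbance at 260 nm versus temperature, 25 to 100 °C at 1 °C/min. Conditions were 20 mM sodium phosphate pH 7.4, 100 mM NaCl, 2.5 μM DNA (bp) and a saturating 12.5 μM analog.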
The test system of assay [11] is DNA. Nature of the assay: Binding affinity to calf thymus DNA assessed as binding constant at DNA melting temperature at 12.5 uM. The format is nucleic-acid assay. The note with it: Bos taurus. The procedure, abridged: as §2
The test system of assay [12] is DNA. The assay is described as follows: Binding affinity to calf thymus DNA assessed as melting temperature at pH 7.4 by thermal denaturation assay. The format is nucleic-acid assay. The note with it: Bos taurus.
For a further assay, the system named is Hepatocyte. The assay is described as follows: Cytotoxicity against rat primary hepatocytes after 24 hrs by MTT assay. The format is cell-based. In a few lines: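 Hepatocytes were isolated from rat liver and cultured in DMEM with 10% FBS at 37 °C under 5% CO2/[…]. Cells were seeded at 1×10^5 cells/ml and exposed to analog at 1–1000 µM for 24 h. MTT was then added for 4 h, formazan was dissolved in DMSO, and A540 was read. Each dose was run in triplicate, and IC50 was derived from mean OD versus concentration curves.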

With `Clc1ccccc1/C=C/CSSC/C=C/c1ccccc1Cl`, the ΔTm in [1] is 6 °C; in the assay with DNA [6], 8 °C; in [8], -3 °C. The Activity in the assay on Rattus norvegicus [2] came to 37.29 mg/dL; with Rattus norvegicus [3] it was 1.87 mg/dL; in the assay with Rattus norvegicus [4], 32.87 mg/dL; in the assay with Rattus norvegicus [5] it was 19.28 mg/dL. The Tm in [7] was 93 °C; in [9], 49 °C; with DNA [12] it was 81 °C. Further, the K in assay [10] was determined as 6.9 ×10⁶ /M; with DNA [11], 4.03 ×10⁵ /M. The compound further registered an IC50 in the assay on Hepatocyte of 425 µM.

As for `C=CCS[S+]([O-])CC=C` (configuration not stated) [ALLICIN], the Activity stood at 42.69 mg/dL in the assay on Rattus norvegicus [2], 2.15 mg/dL in the assay with Rattus norvegicus [3], 36.86 mg/dL in the assay on Rattus norvegicus [4] and 20.34 mg/dL in the assay on Rattus norvegicus [5].

Regarding `Brc1ccccc1/C=C/CSSC/C=C/c1ccccc1Br`, the ΔTm in assay [1] was 5 °C; with DNA [6], 7 °C; in assay [8], 0 °C. The Activity in the assay on Rattus norvegicus [2] stood at 41.07 mg/dL; in the assay on Rattus norvegicus [3], 2.07 mg/dL; in the assay on Rattus norvegicus [4], 35.54 mg/dL; in the assay on Rattus norvegicus [5], 21.41 mg/dL. Also, the Tm was found to be 92 °C in [7], 52 °C in [9] and 80 °C in the assay on DNA [12]. In the assay with Hepatocyte, 365 µM corresponded to half-maximal inhibition (IC50).

As to `O=[N+]([O-])c1ccc(/C=C/CSSC/C=C/c2ccc([N+](=O)[O-])cc2)cc1`, the ΔTm worked out at 7 °C in assay [1], 7 °C with DNA [6] and 0 °C in [8]. In addition, the Activity came to 38.37 mg/dL in the assay on Rattus norvegicus [2], 1.97 mg/dL with Rattus norvegicus [3], 33.32 mg/dL with Rattus norvegicus [4] and 19.8 mg/dL in the assay with Rattus norvegicus [5]. In addition, the melting temperature (Tm) in [7] worked out at 94 °C; in assay [9], 52 °C; in the assay on DNA [12], 80 °C. This compound had an IC50 with Hepatocyte of 335 µM.

For `CC[C@H](C)C(=O)O[C@H]1C[C@@H](C)C=C2C=C[C@H](C)[C@H](CC[C@@H]3C[C@@H](O)CC(=O)O3)[C@H]21` [LOVASTATIN], the Activity with Rattus norvegicus [2] was 36.21 mg/dL; with Rattus norvegicus [3] it was 1.6 mg/dL; with Rattus norvegicus [4], 31.98 mg/dL; in the assay on Rattus norvegicus [5], 17.35 mg/dL.

In the case of `Brc1ccc(/C=C/CSSC/C=C/c2ccc(Br)cc2Br)c(Br)c1`, the ΔTm in assay [1] is 6 °C; in the assay with DNA [6] it was 8 °C; in assay [8], -2 °C. Further, the Activity stood at 41.61 mg/dL in the assay on Rattus norvegicus [2], 2.12 mg/dL with Rattus norvegicus [3], 34.65 mg/dL with Rattus norvegicus [4] and 21.79 mg/dL in the assay with Rattus norvegicus [5]. Moreover, the figures for the Tm (in assay [7]; in assay [9]; with DNA [12]) were 93 °C, 50 °C and 81 °C, respectively. This compound also yielded an IC50 in the assay on Hepatocyte of 275 µM.

Regarding `FC(F)(F)c1ccc(/C=C/CSSC/C=C/c2ccc(C(F)(F)F)cc2)cc1`, the ΔTm in assay [1] came to 4 °C; in the assay with DNA [6], 5 °C; in [8] it was 0 °C. Besides, the Activity turned out to be 42.69 mg/dL in the assay on Rattus norvegicus [2], 2.12 mg/dL with Rattus norvegicus [3], 35.09 mg/dL with Rattus norvegicus [4] and 20.57 mg/dL with Rattus norvegicus [5]. The Tm in [7] was 91 °C; in assay [9], 52 °C; with DNA [12] it was 78 °C. In the assay with Hepatocyte, this compound displayed an IC50 of 140 µM.

For `Fc1ccc(/C=C/CSSC/C=C/c2ccc(F)cc2)cc1`, the shift in melting temperature (ΔTm) in assay [1] was 5 °C; with DNA [6], 6 °C; in assay [8], -1 °C. Further, the Activity is 42.15 mg/dL in the assay on Rattus norvegicus [2], 2.07 mg/dL in the assay with Rattus norvegicus [3], 35.54 mg/dL in the assay on Rattus norvegicus [4] and 21.03 mg/dL in the assay with Rattus norvegicus [5]. The figures for the melting temperature (Tm) (in [7]; in assay [9]; with DNA [12]) were 92 °C, 51 °C and 79 °C, respectively. The compound further gave an IC50 with Hepatocyte of 155 µM.

On to `Clc1ccc(/C=C/CSSC/C=C/c2ccc(Cl)cc2Cl)c(Cl)c1`, for which the ΔTm was 6 °C in assay [1], 8 °C in the assay on DNA [6] and -1 °C in [8]. Also, the Activity in the assay with Rattus norvegicus [2] worked out at 42.15 mg/dL; in the assay on Rattus norvegicus [3] it was 2.04 mg/dL; with Rattus norvegicus [4] it was 34.65 mg/dL; in the assay with Rattus norvegicus [5], 20.61 mg/dL. Moreover, the Tm in assay [7] was 93 °C; in [9], 51 °C; with DNA [12], 81 °C. In the assay with Hepatocyte, 350 µM corresponded to half-maximal inhibition (IC50).

A word on the ΔTm: it is the shift of the melting midpoint relative to a reference. The Tm is the temperature at the midpoint of the melting transition. Usually IC50 stands for the concentration that inhibits the measured activity by half. A lower IC50 goes with greater potency.
